ChEMBL document CHEMBL1157506, “Synthesis and pharmacological characterization of chiral pyrrolidinylfuran derivatives: the discovery of new functionally selective muscarinic agonists” (J Med Chem, 2008)

How the values were obtained:
[1] = Antagonist activity at muscarinic M1/M4 receptor in guinea pig lung assessed as effect on tissue contraction; type: functional, Cavia porcellus
[2] = target: T1, Muscarinic acetylcholine receptor M1 (Homo sapiens, UniProt P11229); assay: Displacement of [3H]NMS from human muscarinic M1 receptor expressed in CHO cells by liquid scintillation counter; type: cell-based
T1 sequence (P11229 whole entry): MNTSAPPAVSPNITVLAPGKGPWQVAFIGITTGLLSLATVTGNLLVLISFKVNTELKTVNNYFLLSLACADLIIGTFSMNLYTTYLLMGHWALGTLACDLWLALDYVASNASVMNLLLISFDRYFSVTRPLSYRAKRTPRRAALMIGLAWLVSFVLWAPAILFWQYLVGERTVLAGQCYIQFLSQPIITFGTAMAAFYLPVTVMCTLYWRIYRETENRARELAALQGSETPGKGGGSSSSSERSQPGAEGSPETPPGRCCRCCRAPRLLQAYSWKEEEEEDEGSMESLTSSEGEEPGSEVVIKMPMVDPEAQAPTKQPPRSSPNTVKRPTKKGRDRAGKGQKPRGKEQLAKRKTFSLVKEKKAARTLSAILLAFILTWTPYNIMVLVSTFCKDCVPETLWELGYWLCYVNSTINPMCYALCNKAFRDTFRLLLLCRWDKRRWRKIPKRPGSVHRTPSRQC

[3] = target: T2, Muscarinic acetylcholine receptor M2 (Homo sapiens, UniProt P08172); assay: Displacement of [3H]NMS from human muscarinic M2 receptor expressed in CHO cells by liquid scintillation counter; type: cell-based
T2 sequence (P08172 whole entry): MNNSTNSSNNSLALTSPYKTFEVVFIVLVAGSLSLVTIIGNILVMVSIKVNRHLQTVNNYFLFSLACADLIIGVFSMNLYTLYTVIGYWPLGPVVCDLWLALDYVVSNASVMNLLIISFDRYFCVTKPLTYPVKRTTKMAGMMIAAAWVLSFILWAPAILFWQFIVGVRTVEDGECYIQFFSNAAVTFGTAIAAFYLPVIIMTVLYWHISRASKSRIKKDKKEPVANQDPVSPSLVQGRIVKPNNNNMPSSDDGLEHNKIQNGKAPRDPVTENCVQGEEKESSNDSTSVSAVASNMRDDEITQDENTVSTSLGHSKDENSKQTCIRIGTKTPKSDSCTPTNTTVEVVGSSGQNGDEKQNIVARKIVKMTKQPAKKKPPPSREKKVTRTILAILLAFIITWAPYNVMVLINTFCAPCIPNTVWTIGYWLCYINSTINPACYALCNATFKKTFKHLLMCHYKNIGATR
Procedure, shortened: (§1)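 Membrane protein was 70 µg/mL for hm2, 50 µg/mL for hm4 and 25 µg/mL for hm5. Incubation was 120 min at room temperature in 25 mM sodium phosphate with 5 mM MgCl2, pH 7.4. GF/C filtration and scintillation counting followed; duplicates.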

[4] = target: Muscarinic acetylcholine receptor M3 (Homo sapiens, UniProt P20309); assay: Displacement of [3H]NMS from human muscarinic M3 receptor expressed in CHO cells by liquid scintillation counter; type: cell-based
[5] = target: T3, Muscarinic acetylcholine receptor M4 (Homo sapiens, UniProt P08173); assay: Displacement of [3H]NMS from human muscarinic M4 receptor expressed in CHO cells by liquid scintillation counter; type: cell-based; procedure, shortened: as §1
T3 sequence (P08173 whole entry): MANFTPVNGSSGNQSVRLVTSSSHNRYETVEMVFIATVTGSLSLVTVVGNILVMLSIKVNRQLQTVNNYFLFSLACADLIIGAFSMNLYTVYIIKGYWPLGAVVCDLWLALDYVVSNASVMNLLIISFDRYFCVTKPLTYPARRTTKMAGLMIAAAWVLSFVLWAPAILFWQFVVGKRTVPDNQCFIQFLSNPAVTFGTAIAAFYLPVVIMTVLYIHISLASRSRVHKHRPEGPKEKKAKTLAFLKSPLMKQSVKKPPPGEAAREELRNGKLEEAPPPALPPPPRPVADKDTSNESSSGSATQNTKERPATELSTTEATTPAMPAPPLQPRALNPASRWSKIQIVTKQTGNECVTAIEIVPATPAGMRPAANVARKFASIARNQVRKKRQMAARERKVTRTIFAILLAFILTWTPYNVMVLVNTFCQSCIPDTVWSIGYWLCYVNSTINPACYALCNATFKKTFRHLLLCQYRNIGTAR

[6] = target: T4, Muscarinic acetylcholine receptor M5 (Homo sapiens, UniProt P08912); assay: Displacement of [3H]NMS from human muscarinic M5 receptor expressed in CHO cells by liquid scintillation counter; type: cell-based; procedure, shortened: as §1
T4 sequence (P08912 whole entry): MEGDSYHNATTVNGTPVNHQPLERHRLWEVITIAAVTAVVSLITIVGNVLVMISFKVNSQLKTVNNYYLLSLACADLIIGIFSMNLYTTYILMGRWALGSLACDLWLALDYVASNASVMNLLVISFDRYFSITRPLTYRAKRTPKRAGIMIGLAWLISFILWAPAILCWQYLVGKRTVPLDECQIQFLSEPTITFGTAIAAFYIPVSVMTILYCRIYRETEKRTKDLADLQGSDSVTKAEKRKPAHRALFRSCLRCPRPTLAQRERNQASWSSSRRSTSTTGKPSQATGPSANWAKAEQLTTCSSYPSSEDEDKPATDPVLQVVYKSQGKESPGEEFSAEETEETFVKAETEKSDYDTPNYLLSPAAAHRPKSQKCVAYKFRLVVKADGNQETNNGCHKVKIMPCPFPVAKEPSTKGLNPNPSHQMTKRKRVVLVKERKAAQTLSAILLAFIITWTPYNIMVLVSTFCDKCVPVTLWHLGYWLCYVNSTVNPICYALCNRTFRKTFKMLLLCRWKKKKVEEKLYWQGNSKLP

Oryctolagus cuniculus = organism: Oryctolagus cuniculus; assay: Intrinsic activity at muscarinic M1/M4 receptor in New Zealanda white rabbit vas deferens assessed as effect on isometric tissue contraction relative to control; type: tissue-based
Procedure, shortened: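 Vas deferens in solution with 10^-6 M yohimbine and 10^-8 M tripitramine at 30 °C, field-stimulated (0.1 ms, 2 Hz, 10-15 V). Contractions recorded isometrically after 1 h equilibration. A cumulative McN-A-343 reference curve was built, then cumulative curves to the test agonist. Responses are expressed as % of the control curve's maximum. Parallel reference-only tissues served as sensitivity checks.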

Cavia porcellus [7] = organism: Cavia porcellus; assay: Intrinsic activity at muscarinic M2 receptor in guinea pig atrium assessed as effect on inotropic activity relative to control; type: tissue-based; settings: Cardiac atrium
Procedure, shortened: (§2)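 Left atria in PSS at 30 °C, paced via platinum electrodes (1 ms, 1 Hz, 5-10 V). Inotropic force recorded isometrically after 2 h equilibration. A cumulative APE reference curve was obtained, then cumulative agonist curves. Responses are expressed as % of the control maximal response.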

[8] = Agonist activity at muscarinic M2 receptor in guinea pig atrium assessed as effect on inotropic activity; type: functional, Cavia porcellus, Cardiac atrium; procedure, shortened: as §2
Cavia porcellus [9] = organism: Cavia porcellus; assay: Intrinsic activity at muscarinic M3 receptor in guinea pig ileum assessed as effect on tissue tension changes relative to control; type: tissue-based
Procedure, shortened: (§3)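 Ileum tension changes recorded isotonically after 30 min equilibration. APE curves were run at 30 min intervals; the first was discarded and the second was taken as control. Cumulative agonist curves followed, with responses expressed as % of the control maximum. Parallel reference-only tissues served as sensitivity checks.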

[10] = Agonist activity at muscarinic M3 receptor in guinea pig ileum assessed as effect on tissue tension changes; type: functional, Cavia porcellus; procedure, shortened: as §3
[11] = Antagonist activity at muscarinic M1/M4 receptor in New Zealanda white rabbit vas deferens assessed as effect on isometric tissue contraction; type: functional, Oryctolagus cuniculus
Procedure, shortened: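 Rabbit vas deferens bathed at 30 °C with 10^-6 M yohimbine and 10^-8 M tripitramine to block α2-adrenoceptors and M2 receptors. Electrically stimulated with square-wave pulses (0.1 ms, 2 Hz, 10-15 V) and equilibrated 1 h. Isometric contractions recorded during a cumulative dose-response curve to McN-A-343. Responses are expressed as % of maximal control-curve response, with parallel reference-agonist-only tissues run.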

Cavia porcellus [12] = organism: Cavia porcellus; assay: Intrinsic activity at muscarinic M1/M4 receptor in guinea pig lung assessed as effect on tissue contraction relative to control
[13] = Agonist activity at muscarinic M1/M4 receptor in guinea pig lung assessed as effect on tissue contraction; type: functional, Cavia porcellus

Chain of Muscarinic acetylcholine receptor M3 (P20309 whole entry): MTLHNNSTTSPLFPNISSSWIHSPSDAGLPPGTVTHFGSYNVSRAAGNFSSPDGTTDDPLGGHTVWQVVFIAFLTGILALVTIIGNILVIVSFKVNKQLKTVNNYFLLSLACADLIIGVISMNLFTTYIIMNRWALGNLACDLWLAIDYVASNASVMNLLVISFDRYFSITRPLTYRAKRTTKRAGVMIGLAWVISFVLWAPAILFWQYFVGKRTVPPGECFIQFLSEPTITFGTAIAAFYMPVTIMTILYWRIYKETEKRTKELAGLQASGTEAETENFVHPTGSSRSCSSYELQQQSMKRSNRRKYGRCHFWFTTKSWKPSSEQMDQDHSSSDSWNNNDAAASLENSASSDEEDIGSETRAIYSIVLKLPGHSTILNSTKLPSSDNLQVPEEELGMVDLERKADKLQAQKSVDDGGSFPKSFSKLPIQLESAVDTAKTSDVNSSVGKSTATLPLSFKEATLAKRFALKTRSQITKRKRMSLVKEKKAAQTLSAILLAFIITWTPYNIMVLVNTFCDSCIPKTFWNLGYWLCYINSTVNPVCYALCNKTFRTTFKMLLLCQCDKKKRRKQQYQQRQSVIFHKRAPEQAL

| SMILES | pKb [1] | Ki [2] [µM] | Ki [3] [µM] | Ki [4] [µM] | Ki [5] [µM] | Ki [6] [µM] | Intrinsic activity (Oryctolagus cuniculus) | Intrinsic activity (Cavia porcellus [7]) | pD2 [8] | Intrinsic activity (Cavia porcellus [9]) | pD2 [10] | pKb [11] | Intrinsic activity (Cavia porcellus [12]) | pD2 [13] | A50 (Cavia porcellus [7]) | pD2 [1] |
| --- | --- | --- | --- | --- | --- | --- | --- | --- | --- | --- | --- | --- | --- | --- | --- | --- |
| CN1CCC[C@@H]1c1ccco1 | <5 | 77.6 | 47.9 | 81.3 | 79.4 | 75.9 | 0.47 | 0.45 | 7.38 | 0.31 | 5.65 |  |  |  |  |  |
| Cc1ccc([C@H]2CCCN2C)o1 | <5 | 44.7 | 19.5 | 28.8 | 58.9 | 31.6 |  | 0.32 | 6.4 | 0.22 | 4.93 | <5 |  |  |  |  |
| Cc1ccc(C[N+](C)(C)C)o1 |  | 7.94 | 0.955 | 6.17 | 6.31 | 6.92 |  |  |  |  |  |  |  |  |  |  |
| c1coc([C@@H]2CCCN2)c1 |  | 63.1 | 107 | 43.7 | 102 | 47.9 |  |  |  |  |  |  |  |  |  |  |
| C[N+]1(C)CCC[C@H]1c1ccco1.[I-] | <5 | 30.9 | 7.41 | 21.4 | 21.4 | 20.9 | 0.21 | 0.3 | 7.19 | 0.41 | 5.77 |  |  |  |  |  |
| CN1CCC[C@H]1c1ccco1 |  | 43.7 | 30.9 | 52.5 | 56.2 | 63.1 | 0.3 | 0.65 | 6.82 | 0.37 | 5.83 |  | 0.33 | 6.72 |  |  |
| Cc1ccc([C@H]2CCC[N+]2(C)C)o1.[I-] | <5 | 13.8 | 2.69 | 7.76 | 13.8 | 9.55 |  | 0.44 | 7.66 | 0.26 | 7.1 | 5.67 |  |  |  |  |
| Cc1ccc(C2CCCN2)o1 (racemic) | 5.51 | 38 | 4.27 | 18.2 | 51.3 | 19.1 |  | 1 | 6.66 | 0.97 | 5.57 |  |  |  |  |  |
| C#CCOC(=O)C1=CCCN(C)C1 [ARECAIDINE PROPARGYL ESTER] |  |  |  |  |  |  | 1 | 1 | 8.67 | 1 | 7.64 |  | 1 | 5.56 |  |  |
| Cc1ccc([C@H]2CCCN2)o1 |  | 14.5 | 3.24 | 12 | 29.5 | 15.8 | 1 |  | 6.71 | 1 | 6.16 |  | 0.32 | 5.45 | 1 |  |
| Cc1ccc([C@@H]2CCCN2)o1 | 5 | 155 | 28.8 | 148 | 209 | 138 |  | 0.6 | 6.1 | 1 | 5 | <5 |  |  |  |  |
| c1coc([C@H]2CCCN2)c1 |  | 46.8 | 77.6 | 25.1 | 89.1 | 31.6 |  |  |  |  |  |  |  |  |  |  |
| C[N+]1(C)CCC[C@@H]1c1ccco1.[I-] |  | 51.3 | 14.1 | 17.8 | 28.2 | 23.4 | 0.28 | 0.4 | 6.49 | 0.25 | 5.37 |  |  |  |  | <5 |
| C[N+](C)(C)CCOC(N)=O.[Cl-] [CARBACHOL] |  |  |  |  |  |  |  | 1 |  | 1 |  |  | 1 |  |  |  |
| c1coc(C2CCCN2)c1 (racemic) |  | 178 | 29.5 | 11.5 | 87.1 | 16.6 |  |  |  |  |  |  |  |  |  |  |
| Cc1ccc(C2CCC[N+]2(C)C)o1.[I-] (racemic) | <5 | 7.41 | 1.91 | 6.92 | 4.37 | 4.68 |  | 0.33 | 7.55 | 0.28 | 7.25 |  |  |  |  |  |
| C[N+](C)(C)CC#CCOC(=O)Nc1cccc(Cl)c1 |  | 1.95 | 3.24 | 2.4 | 9.12 | 3.8 | 1 |  |  |  |  |  |  |  |  |  |
| C[N+]1(C)CCCC1c1ccco1.[I-] (racemic) |  | 5.25 | 3.72 | 2.75 | 6.46 | 3.16 | 0.26 | 0.38 | 6.65 | 0.19 | 5.65 |  |  |  |  | <5 |
